# Assay outcomes: PubChem, several laboratories
# PREPL inhibitor: inhibitors of human prolyl oligopeptidase-like enzyme PREPL | 0.68% of 320,000 active | Q4J6C6 | inhibition, % at 5.96 µM | recombinant PREPL, fluorescence polarization activity-based probe;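 also: 0% = enzyme with DMSO and 100% = wells lacking enzyme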
# Apaf-1 inh: blocks human Apaf-1 apoptosome activity; O14727; reconstituted apoptosome caspase-3 activity, DEVD-Rh110 fluorescence; inhibition, % at 20 µM; 0.71% of 330,000 active; active = inhibition of at least 40% at 20 µM;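 also: plate controls were DMSO wells for no effect and DEVD-CHO caspase inhibitor wells for full effect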
#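 System: Apoptosome proteins | Medium: Hepes pH 7.5 with detergent and BSA | Also added: Cytochrome c trigger plus (Z-DEVD)2-Rh110 caspase-3 substrate | Incubation: 30 min compound preincubation, 50 min activation, room temperature | Detection: Rhodamine 110 fluorescence at Ex 480/Em 540 nm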
# UBC13 inh: inhibitors of human UBC13 polyubiquitin chain formation; 0.47% of 330,000 active; TR-FRET; inhibition, % at 20 µM; AID 485273; P61088; in the data active = inhibition above about 45%, passing the limit was not always enough
# Target sequence (P61088 whole entry, looked up): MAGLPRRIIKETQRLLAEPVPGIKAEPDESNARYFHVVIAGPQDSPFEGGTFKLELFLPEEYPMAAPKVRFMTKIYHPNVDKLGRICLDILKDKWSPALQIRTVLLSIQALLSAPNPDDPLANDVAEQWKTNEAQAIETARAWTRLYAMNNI
# UCH37 inh: human UCH37 deubiquitinating enzyme inhibition; inhibition, % (test concentration not listed); AID 588478; purified proteasome/UCH37, Ub-AMC cleavage fluorescence; 0.33% of 330,000 active; Q9Y5K5;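 active = mean inhibition over replicate wells above about 20%, limit read from the data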;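 also: 0% = compound-free wells with enzyme and 100% = wells lacking proteasome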
# Target sequence (Q9Y5K5 whole entry, looked up): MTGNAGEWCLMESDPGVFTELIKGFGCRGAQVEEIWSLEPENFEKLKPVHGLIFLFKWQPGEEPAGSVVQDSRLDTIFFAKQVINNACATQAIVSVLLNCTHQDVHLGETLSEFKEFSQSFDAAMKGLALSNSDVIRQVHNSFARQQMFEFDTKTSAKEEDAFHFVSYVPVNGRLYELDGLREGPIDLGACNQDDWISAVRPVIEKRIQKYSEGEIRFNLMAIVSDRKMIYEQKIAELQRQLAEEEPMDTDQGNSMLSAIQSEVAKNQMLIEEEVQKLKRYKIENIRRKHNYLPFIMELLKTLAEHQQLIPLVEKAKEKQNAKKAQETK
#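 Material: human UCH37 enzyme supplied as purified proteasome complex / Amount: 0.15 nM proteasome as dispensed / Buffer or medium: pH 7.4 Tris-HCl (50 mM) with ovalbumin, ATP-MgCl2, DTT / Times: preincubation 30 min, reaction 25 min, room temperature / Technique: AMC fluorescence from Ub-AMC cleavage, excitation 355 nm, emission 460 nm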
# PREPL inh cf: confirmation of human PREPL enzyme inhibitors; recombinant PREPL, fluorescence polarization activity probe; AID 2803; inhibition, % at 5.96 µM; 67% of 2,000 active; shares compounds with PREPL inhibitor;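 also: 0% = protein with DMSO and 100% = wells lacking protein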
# Casp3 counter: caspase-3 inhibition (UBC13 counter-screen). shares compounds with UBC13 inh. Recombinant caspase-3, Caspase-Glo 3/7 luminescence, 60 min. 4% of 1,400 active. inhibition, % at 20 µM;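 active = mean inhibition across replicates above about 26%, limit read from the data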;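 also: plate controls were DMSO with caspase-3 for no effect and DMSO wells lacking enzyme for full effect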
# Target sequence (P42574 whole entry, looked up): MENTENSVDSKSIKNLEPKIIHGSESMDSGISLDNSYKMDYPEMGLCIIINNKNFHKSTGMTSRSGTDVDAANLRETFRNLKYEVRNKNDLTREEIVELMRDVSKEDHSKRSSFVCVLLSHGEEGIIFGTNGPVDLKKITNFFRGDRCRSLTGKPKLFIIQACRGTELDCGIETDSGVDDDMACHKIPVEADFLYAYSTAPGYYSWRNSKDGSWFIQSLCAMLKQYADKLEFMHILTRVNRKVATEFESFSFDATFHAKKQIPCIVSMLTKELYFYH
# UBC13 conf: confirmation of human UBC13 polyubiquitin inhibitors. shares compounds with UBC13 inh. UBC13 polyubiquitination, TR-FRET, biochemical. inhibition, % at 10 µM. 68% of 1,400 active. AID 488859; in the data active = inhibition above about 45%
# Apaf-1 inh conf2: Apaf-1 inhibition, single-dose confirmed; 25% of 1,800 active; shares compounds with Apaf-1 inh; reconstituted apoptosome, caspase-3 DEVD-Rh110 fluorescence; inhibition, % at 20 µM;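 active = mean inhibition of at least 40% at 20 µM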;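 also: plate controls were DMSO wells for no effect and DEVD-CHO caspase inhibitor control wells for full effect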
# Rh110 interf inh: interferes with Rh110 fluorescence, flagging false Apaf-1 inhibitors; shares compounds with Apaf-1 inh; Rh110 fluorescence interference, quenched caspase reaction; activation (fluorescence interference), % at 20 µM; 1,800 tested, under 10 active; AID 504615;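 active = signal rise of 40% or more at 20 µM, treated as a fluorescence artifact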
# Fluor interf inh: counter-screen for Apaf-1 inhibitors: fluorescence interference, dose response; AID 588538; shares compounds with Apaf-1 inh; fluorescence interference counterscreen, Apaf-1 assay format; 460 tested, under 10 active; IC50, µM; call rule not given here
# Active calls of the source: *; i = inactive; nt = not tested or not shown. Only some compounds are listed: those with a hit (about 1.5% of all), similar ones and a draw of the others. Rule as the data show it, unless noted: active = inhibition above about 43%; inactive = the rest.
SMILES,PREPL inhibitor,Apaf-1 inh,UBC13 inh,UCH37 inh,PREPL inh cf,Apaf-1 inh conf2,Rh110 interf inh,others
O=C(N/N=C1\C/C(=N\NC(=O)c2ccncc2)c2ccccc21)c1ccncc1,46.1*,93.4*,-97.5,nt,9.9,60.3*,7.1,Fluor interf inh=>100
CC(=NNC(=O)CNC(=O)c1ccncc1)c1ccc(Cl)cc1,nt,nt,nt,2.5,nt,nt,nt,
Nc1c(C(=O)NCc2ccccc2)c2nc3ccccc3nc2n1CCCN1CCOCC1,44.6*,49.4*,30.3,-278.7,40.9,32.5,26.4,
CCn1ncc(C=NNS(=O)(=O)c2ccc(Cl)cc2)c1C,nt,nt,nt,1.7,nt,nt,nt,
CC(=NNC(N)=O)c1ccc(-n2ccnc2)cc1,nt,nt,nt,-0.1,nt,nt,nt,
CC[C@@H](C)[C@@H]1CN([C@@H](CN2CCC[C@H]2CN2C(N)=NC[C@H]2C(C)C)C(C)C)C(=N)N1CCCC1CCCC1,54.2*,40.5*,52.9*,5.4,50.3*,0.4,-9.3,Casp3 counter=0.5;UBC13 conf=56.4*
COc1ccc(Cl)cc1S(=O)(=O)N1CCC(C(=O)NCCC2=CCCCC2)CC1,24.6,25.1,-1.8,1.7,nt,nt,nt,
CC(C)C[C@@H]1CN=C(N)N1C[C@@H]1CCCN1C[C@@H](C(C)C)N1C[C@@H](Cc2ccccc2)N(CCc2ccc(Cl)c(Cl)c2)C1=N,70.4*,63.4*,15.1,4.4,64.0*,9.7,5.5,
CC[C@@H](C)[C@@H]1CN([C@@H](CN2CCC[C@H]2CN2C(N)=NC[C@@H]2Cc2ccccc2)C(C)C)C(=N)N1CCCC1CCCC1,55.7*,63.1*,72.3*,1.2,50.2*,13.3,10.8,Casp3 counter=-3.0;UBC13 conf=76.0*
Nc1cc2nsnc2cc1Br,46.0*,98.2*,-84.2,nt,31.8,99.1*,5.6,Fluor interf inh=>100
CC1CC(C)(C)CC2(C1)NC(=O)N(CC(=O)Nc1ccc3[nH]c(=O)[nH]c3c1)C2=O (stereo not drawn),49.4*,44.3*,76.9*,2.1,37.9,20.2,7.0,Casp3 counter=-3.1;UBC13 conf=4.6
Cc1ccccc1CN(c1ccc(C(=O)NN=Cc2ccc(OCC(N)=O)cc2)cc1)S(C)(=O)=O,nt,nt,nt,2.8,nt,nt,nt,
O=C(NN=CC1=C(N2CCOCC2)/C(=C\c2ccccc2)CC1)Nc1ccccc1,nt,nt,nt,7.9,nt,nt,nt,
Cc1cc2c(N)cccc2nn1,68.2*,96.8*,-42.5,nt,11.5,26.6,-0.2,
O=C1c2cc(CO)cc(O)c2C(=O)c2c(O[C@@H]3OC(CO)[C@@H](O)[C@@H](O)[C@@H]3O)cccc21 (stereo partly drawn),-1.2,-3.8,-109.9,3.3,nt,nt,nt,
O=C1C(Nc2ccccc2)=C(NS(=O)(=O)c2ccccc2)C(=O)c2ccccc21,6.0,25.1,-38.8,-0.8,nt,nt,nt,
COc1ccc(C=NNC(=O)CN(C2=NS(=O)(=O)c3ccccc32)c2ccccc2)cc1,nt,nt,nt,4.1,nt,nt,nt,
CCN(CC)c1ccc(C=NNC(=O)c2c(Cl)cnn2C)c(O)c1,nt,nt,nt,-14.5,nt,nt,nt,
COc1ccc(NC(=O)CSc2nc3c(c(-c4cccs4)c2C#N)CN(C)CC3)cc1OC,44.5*,66.9*,-16.6,5.6,17.1,8.6,4.0,
CCN1CCN(c2cc(N3CCN(C(=O)c4ccco4)CC3)c3c4c(onc24)-c2ccccc2C3=O)CC1,69.9*,41.8*,-152.0,nt,68.2*,28.7,6.9,
O=C(NC1CCCC1)c1ccc2nc(-c3ccco3)c(-c3ccco3)nc2c1,61.7*,44.5*,-9.6,-81.1,34.3,19.3,-2.3,
CN(C[C@H](Cc1ccccc1)N(C[C@H](c1ccccc1)N(CCc1ccccc1)N=O)N=O)N=O,-3.8,5.3,-4.9,4.0,nt,nt,nt,
CC1(C)CC(=O)C2=C(C1)N=c1sc(=Cc3ccc(F)c(F)c3)c(=O)n1C2c1ccc(F)cc1 (stereo not drawn),nt,nt,nt,0.5,nt,nt,nt,
Nc1ccc2nc(-c3cccc(-c4nc5ccc(N)cc5[nH]4)n3)[nH]c2c1,55.6*,40.2*,99.9*,8.4,38.3,15.6,20.6,Casp3 counter=0.8;UBC13 conf=114.0*
Nc1c(C(=O)NCc2ccc(F)cc2)c2nc3ccccc3nc2n1CCCN1CCOCC1,61.2*,59.2*,19.0,-285.5,46.4*,24.3,9.4,
SMILES,PREPL inhibitor,Apaf-1 inh,UBC13 inh,UCH37 inh,PREPL inh cf,Apaf-1 inh conf2,Rh110 interf inh,others
COC(=O)CCC(=O)OC1(C)C(=O)C=C2C=C(C3CC3)N(C(CO)CO)C=C2C1=O (stereo not drawn),3.5,32.9,-79.7,3.4,nt,nt,nt,
COc1ccc(C(=O)Oc2ccc(C=NO)cc2)cc1,nt,nt,nt,-0.1,nt,nt,nt,
Cc1ccc(-c2nc(N3CCN(C)CC3)c3ccccc3n2)cc1,-22.2,12.5,2.7,1.4,nt,nt,nt,
CC(C)C[C@@H]1CN=C(N)N1C[C@@H]1CCCN1C[C@H](C)N1C[C@@H](Cc2ccccc2)N(CCCC2CCCC2)C1=N,52.2*,54.6*,61.0*,nt,42.8,4.9,2.3,Casp3 counter=-5.0;UBC13 conf=64.4*
Cc1ccccc1/C=N/Nc1nc2ccccc2[nH]1,40.8,12.7,1.6,nt,nt,nt,nt,
COc1ccc(C2CC(=O)Oc3c(C(CCN4CCCC(C)C4)c4ccc(N(C)C)cc4)c(OC)cc(OC)c32)cc1 (stereo not drawn),44.3*,49.1*,34.8,1.4,60.4*,18.2,12.4,
Cc1nn(-c2ccccc2)c(N)c1N=Nc1ccc2ccccc2c1,30.6,-0.4,-19.9,8.5,nt,nt,nt,
CCOC(=O)N1CCC(NC(=O)CCCN2C(=O)CSc3ncccc32)CC1,-7.8,2.0,3.6,-1.0,nt,nt,nt,
CC(C)C[C@@H]1CN=C(N)N1C[C@@H]1CCCN1C[C@H](C)N1C[C@@H](Cc2ccccc2)N(CCc2ccc(Cl)c(Cl)c2)C1=N,45.0*,63.0*,75.5*,-2.0,37.8,6.8,3.3,Casp3 counter=3.2;UBC13 conf=71.1*
COc1cc2c(C#N)c(N3CCc4ccccc4C3)nc(N)c2c(N)n1,49.3*,94.3*,-4.3,-202.4,53.8*,34.6,7.8,
CCOC(=O)c1oc2c(c1C)C(=NO)CCC2,nt,nt,nt,0.6,nt,nt,nt,
CCOc1ccc(C(C)=NNC(=O)c2nnn(-c3nonc3N)c2-c2cccs2)cc1,nt,nt,nt,-217.2,nt,nt,nt,
O=C(NCCc1ccccc1)c1ccc2nc(-c3ccco3)c(-c3ccco3)nc2c1,74.3*,45.8*,-43.4,-95.7,74.0*,28.9,7.3,
CC(=O)N1CCN(c2ccc(NCc3ccc(-c4cccc(Cl)c4)o3)cc2)CC1,54.6*,42.8*,-1.5,nt,68.4*,18.9,5.4,
COc1ccc(OC)c(C(C)=NNc2ccc(C(=O)O)cc2)c1,nt,nt,nt,1.2,nt,nt,nt,
O=C(c1ccccc1)c1ccc2nc(-c3ccco3)c(-c3ccco3)nc2c1,61.8*,40.6*,32.5,-116.8,51.1*,27.4,8.4,
C/C(=C\c1ccccc1F)C1Nc2cccc3cccc(c23)N1,22.2,20.4,-32.3,0.8,nt,nt,nt,
